Test results published in PubChem BioAssay AID1217 (Sanford-Burnham Center for Chemical Genomics, 2008).
Among all 190,000 compounds or so, about 1,300 (0.68%) were called active. The sample as a whole holds a higher share of actives than the screen did. Unmarked numbers belong to inactive results.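 How the source made its calls: active means primary screen inhibition at 20 µM above a set limit (cut at about 50% in these data); inactive means the rest.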

Test system: diaphorase (Clostridium kluyveri)
Assay: compounds blocking diaphorase resazurin reduction – biochemical, uHTS, resorufin fluorescence, counter-screen for diaphorase-coupled primary assays, primary screen (AID 1217);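 further: plate controls were DMSO with full reaction for no effect and wells lacking NADH for full effect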
Settings: diaphorase resazurin-to-resorufin fluorescence, NADH, 16 min; at 20 µM; stronger effect = higher value; bacterial (C. kluyveri) enzyme, not human
Outline: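 Assay system: diaphorase enzyme from Clostridium kluyveri; Input: enzyme working solution with 0.14 U/mL diaphorase; Timing: 16 min at room temperature; Technique: resorufin fluorescence, excitation 544 nm, emission 590 nm; Benchmarks: positive control minus NADH, DMSO neutral control.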

SMILES | inhibition
COc1ccc(/C=C(\NC(=O)c2ccc(OC)c(OC)c2)C(=O)NCCc2c[nH]c3ccccc23)cc1 | 13.6%
CN(C(=O)c1c(Cl)cnn1C)C12CC3CC(CC(C3)C1)C2 | 3.9%
COc1ccc(CS(=O)/C(Cl)=C(/Cl)C(=O)Nc2ccc(OC)nc2)cc1 (stereo unspecified) | 1%
Cc1nc2ccccc2n1CC(=O)N/N=C/c1cccnc1 | 8.6%
O=C(NCc1ccccn1)c1ccc2nc(-c3ccco3)c(-c3ccco3)nc2c1 | 51% (active)
Cc1ccnc(N2CCC(C(=O)NC3CCCCCC3)CC2)n1 | 0.8%
CC(C)(C)N(CC#CCC(O)(c1ccccc1)C1CCCC1)CCO (stereo unspecified) | 57.2% (active)
Cn1c(SCC(=O)N2CCCc3ccccc32)nc2ccccc2c1=O | 5.1%
Cc1ccc2[nH]c(=O)c(-c3nc4c(C)cccn4c3NCc3ccco3)cc2c1 | 51.5% (active)
Cc1cc(=O)[nH]c(=S)[nH]1 | 5.9%
Cc1ccc(NC(=O)CSc2nnc(COc3ccccc3C)o2)cc1 | 55.6% (active)
COc1ccc(OC)c2[nH]c(=O)c(CCNC(=O)C(C)(C)C)cc12 | 2.9%
O=C(COc1ccc(Cl)cc1)NCc1nnc(SCC(=O)NCC2CCCO2)o1 (stereo unspecified) | 3.2%
CCN(CC)c1ccc(/C=N/Nc2nc(C)cc(C)n2)c(O)c1 | 42.2%
O=C(OCC(=O)N1CCOCC1)c1ccc(N2CCOCC2)c([N+](=O)[O-])c1 | 3.6%
CCN(CC)S(=O)(=O)c1cccc(-c2n[nH]c(=S)n2/N=C/c2ccc(C(=O)OC)cc2)c1 | 66.5% (active)
COCCNC(=O)Nc1ccc2nc(-c3ccco3)c(-c3ccco3)nc2c1 | 70.2% (active)
Cc1ccnc(-n2sc3ccccc3c2=O)n1 | 57% (active)
CCN(CC)c1ccc(C(=O)N/N=C/c2ccc(N3CCOCC3)cc2)cc1 | 14.2%
CC1=C/C(=N\OS(=O)(=O)c2ccccc2)C=CC1=O | 71.4% (active)
CCN(CC)CCN(C(=O)c1cccc([N+](=O)[O-])c1)c1nc2ccc(OC)cc2s1 | 9.6%
Cc1ccc(/C=N\n2c(-c3ccccc3)n[nH]c2=S)s1 | 19.9%

SMILES | inhibition
COc1ccccc1C1=Nc2cccc3cccc(c23)N1 | 63.5% (active)
COc1ccc(CC(NC(C)=O)C(=O)NC2CCN(C(=O)c3ccc(OC)c(OC)c3)CC2)cc1OC (stereo unspecified) | 10.9%
CN(Cc1cc2cc(F)ccc2[nH]1)Cc1nc(-c2cnccn2)no1 | 15.3%
COCCN(CCOC)S(=O)(=O)c1ccc(/C(O)=C(\C#N)c2nc3ccccc3[nH]2)cc1 | 5.6%
Cn1c(-c2ccco2)nc2cc3ccccc3cc21 | 18.4%
O=C(Nc1ccccc1-c1ccccc1)c1cccs1 | 7.8%
O=C(O)/C=C/c1cn(Cc2ccccc2)nc1-c1cccs1 | 9.8%
COc1ccc(CCn2c(=N)c(C(=O)NCc3ccco3)cc3c(=O)n4cccc(C)c4nc32)cc1 | 8.1%
CC(C)(C)NC(=O)C(=O)NN=C1CCCCCCC1 | 3.8%
CCCCNC(=O)c1ccc(-n2c(=S)[nH]c3ccccc3c2=O)cc1 | 6.2%
CN(C)c1ccc(/C=N/Nc2cc(N3CCOCC3)nc(N3CCOCC3)n2)cc1 | 58% (active)
COc1cccc(/C=N/Nc2ncc(C(F)(F)F)cc2Cl)c1O | 0%
Cc1cccc(C(=O)NNC(=O)c2cccc([N+](=O)[O-])c2)c1 | 10.9%
COc1ccc(N(C(=O)c2ccc(C)cc2)S(=O)(=O)c2cccs2)cc1 | 18.3%
CC(C)(C)c1csc(NC2=NS(=O)(=O)c3ccccc32)n1 | 15.4%
OCCC1CN(Cc2cccn2-c2nccs2)CCN1CCc1ccccc1 (stereo unspecified) | 18.5%
CCn1cc(C(=O)NCC2COc3ccccc3O2)c2cc(OC)c(OC)cc2c1=O (stereo unspecified) | 7.1%
Cc1ccc(NC(=O)CSc2nnc(CNC(=O)c3ccccc3F)o2)cc1 | -12.4%
CC(C)c1ccc(/C=C/C(=O)NNC(=O)c2cccnc2)cc1 | 6.9%
CC1=C/C(=N\S(=O)(=O)c2ccccc2)C(C(C)C)=CC1=O | 21.7%
Cc1cc(-c2csc(N)n2)c(C)n1-c1ccccc1 | 19.9%
Brc1ccc(CSc2ccc(-c3ccco3)nn2)cc1 | 6.5%

SMILES | inhibition
Cc1coc(C)c1C(=O)CC1(O)C(=O)N(C)c2ccc(Cl)cc21 (stereo unspecified) | 51.4% (active)
CCn1cc(C(=O)N2CCN(Cc3ccc4c(c3)OCO4)CC2)c2cc(OC)c(OC)cc2c1=O | 10.4%
O=[N+]([O-])c1cccc(-c2nnc3c4ccccc4c4ccccc4n23)c1 | 3.7%
COC(=O)/C=C\C(=O)Nc1cccc([N+](=O)[O-])c1 | -5.8%
CCOC(=O)N1CCN(C(c2cccnc2)c2ccc3cccnc3c2O)CC1 (stereo unspecified) | 48.3%
O=C(NCc1ccccn1)c1cc(-c2ccccc2Cl)on1 | 4.9%
Cc1csc(SCC(=O)Nc2sccc2C#N)n1 | -2.4%
CCOc1cc(/C=N/NC(=O)c2ccc(CSc3nncn3C)cc2)ccc1OCC(=O)N1CCOCC1 | -14%
O=C(OCC1O[C@@H](OC(=O)c2cc(O)c(O)c(O)c2)[C@@H](OC(=O)c2cc(O)c(O)c(O)c2)[C@@H](OC(=O)c2cc(O)c(O)c(O)c2)[C@@H]1OC(=O)c1cc(O)c(O)c(O)c1)c1cc(O)c(O)c(O)c1 (stereo partly specified) | 71.3% (active)
O=C(COC(=O)/C=C/c1ccc(S(=O)(=O)N2CCCCCC2)cc1)NCc1ccccc1Cl | 7.9%
COc1ccccc1Oc1ccc(S(=O)(=O)Nc2cccnc2)cc1 | 9.6%
CCOC(=O)C1=NOC(Cn2cc(C(C)=O)c(=O)[nH]c2=O)C1 (stereo unspecified) | 2.6%
Cc1cccc(C2c3[nH]c4ccccc4c3CCN2C(=O)c2cc(-c3cccn3C)n[nH]2)n1 (stereo unspecified) | 37%
CCNCc1cc2cc(C)ccc2[nH]c1=O | 20%
Cc1cc(Oc2ccccc2)nc(N2CCOCC2)n1 | 8.4%
CN(C)c1nc(-c2cccnc2)nc(-c2ccc(Cl)cc2)c1C#N | -10.7%
C=CCOc1cccc(CNn2cn[nH]c2=S)c1 | 14%
O=C(CO/N=C/c1ccc(OC(F)F)cc1)NCc1ccc(F)cc1 | 9.6%
Cn1c2ccccc2c(=O)c2c(O)cccc21 | -1%
CCOc1ccc(CN2CCCN(C)CC2)cc1 | 76.8% (active)
O=S(=O)(Nc1ccc2cn[nH]c2c1)c1ccccc1 | 6.9%
CC(=O)Nc1ccc(S(=O)(=O)NC(C)C(=O)OCC(=O)NC2CCCC2)cc1 (stereo unspecified) | 6.2%
